Screening data from PubChem BioAssay.
An excerpt weighted towards active compounds, which were near 2.2% of everything screened.
dFosB act-1 = activators of delta FosB homodimer, primary screen, biochemical, fluorescence polarization, TAMRA-CDK5 oligo, single point; activation, % at 25 µM; 340,000 tested, 0.99% active; Protein FosB (Mus musculus), P13346; purified delta FosB; percent of positive-control signal above neutral wells;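 active means mean activation above about 17%, with every replicate also reaching it, limit read from the data, passing the limit was not always enough; inconclusive means only one of the two conditions met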
Rtt109 Vps75 = inhibitors of C. albicans Rtt109/Vps75 HAT, primary screen, biochemical, ThioGlo CoA-SH fluorescence, plate reader; Histone acetyltransferase RTT109 (Candida albicans (strain SC5314 / ATCC MYA-2876)), …; purified Rtt109/Vps75, 4 h; inhibition, % at 34.9 µM; 330,000 tested, 0.16% active; AID 540336, 2011;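 active means inhibition of at least 50% in every replicate; inconclusive means best replicate reaches 50% inhibition but some replicates fall short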
CAL PDZ FP-1 = CAL PDZ peptide-binding inhibitors, primary screen, biochemical, fluorescence polarization, Cer-tagged CAL PDZ, HTS; Golgi-associated PDZ and coiled-coil motif-containing protein (Homo sapiens), Q9HD26; purified CAL PDZ, TMR-peptide fluorescence polarization, 1 h; 330,000 tested, 0.02% active; inhibition, % at 20 µM;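 active means highest replicate inhibition of at least 40%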;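 further: plate controls were DMSO neutral control wells for no effect and unlabeled competitor peptide control wells for full effect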
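System: purified tagged CAL PDZ domain construct (CerCALP). Schedule: 1 h incubation at room temperature before polarization reading. Medium: 25 mM sodium phosphate pH 7.4, 150 mM NaCl, TCEP, IgG, Thesit. Read-out: percent inhibition from loss of millipolarization. Measured by: FP readout, S and P plane fluorescence. Probe or stimulus: fluorescent TMR peptide probe.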
CAL PDZ FP-2 = untagged CAL PDZ binding inhibitors, primary screen, biochemical, fluorescence polarization, HTS | inhibition, % at 24.9 µM | 300,000 tested, 0.92% active | AID 602252, 2012 | Golgi-associated PDZ and coiled-coil motif-containing protein (Homo sapiens), Q9HD26 | purified CAL PDZ, TMR-peptide fluorescence polarization, 1 h;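 active means mean inhibition of at least 30% with at least half of replicates also reaching 30%; inconclusive means no clear call, values can overlap the other calls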;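 further: 0% = DMSO neutral control and 100% = excess unlabeled competitor peptide PRC23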
DYRK1A inh = rat Dyrk1A kinase inhibitors, primary screen, biochemical, single point, plate reader; Dual specificity tyrosine-phosphorylation-regulated kinase 1A (Rattus norvegicus), Q63470; ADP-Glo luminescence, NFATc1 peptide; inhibition, % at 12.5 µM; 310,000 tested, 0.43% active; AID 504441, 2011; in the data active means inhibition above about 50%;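 further: plate controls were vehicle with enzyme for no effect and no enzyme for full effect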
CDK5 inh = inhibitors of human CDK5/p35 kinase, primary screen, biochemical, single concentration; 330,000 tested, 0.01% active; Recombinant CDK5/p35, ADP-Glo luminescence, 60 min; Cyclin-dependent kinase 5 (Homo sapiens) + Cyclin-dependent kinase 5 activator 1 (Homo …; inhibition, % at 10 µM;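 active means highest replicate inhibition of at least 50% and at least 75% of replicates reaching 50%; inconclusive means only one of the two criteria met; inactive means both criteria failed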;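 further: plate controls were DMSO neutral control for no effect and GW8510 at 10 µM for full effect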
Target sequence (Q00535 whole entry, looked up): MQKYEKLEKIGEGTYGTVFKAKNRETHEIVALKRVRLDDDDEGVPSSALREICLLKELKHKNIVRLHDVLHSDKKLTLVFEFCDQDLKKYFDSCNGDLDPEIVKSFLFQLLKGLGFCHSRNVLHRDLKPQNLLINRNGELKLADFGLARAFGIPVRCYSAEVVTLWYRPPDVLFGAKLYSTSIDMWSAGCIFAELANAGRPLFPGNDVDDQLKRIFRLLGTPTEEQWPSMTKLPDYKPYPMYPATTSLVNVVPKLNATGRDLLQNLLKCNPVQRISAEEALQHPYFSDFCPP
Target sequence (Q15078 whole entry, looked up): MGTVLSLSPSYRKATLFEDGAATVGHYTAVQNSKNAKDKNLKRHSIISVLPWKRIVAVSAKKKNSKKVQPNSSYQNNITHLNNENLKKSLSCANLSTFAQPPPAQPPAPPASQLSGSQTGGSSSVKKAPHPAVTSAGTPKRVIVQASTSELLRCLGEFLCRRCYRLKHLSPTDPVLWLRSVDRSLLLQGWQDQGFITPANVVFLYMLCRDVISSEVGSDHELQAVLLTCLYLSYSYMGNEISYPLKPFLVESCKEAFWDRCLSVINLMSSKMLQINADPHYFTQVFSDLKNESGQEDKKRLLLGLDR
dFosB act-2 = activators of mouse delta FosB DNA binding, confirmation, biochemical, fluorescence polarization, TAMRA-CDK5 oligo, cherry-picked samples | shares compounds with dFosB act-1 | purified delta FosB; normalised: neutral wells 0, positive control 100 | activation, % at 24.9 µM | 2,400 tested, under 10 active;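 active means highest replicate activation at or above 34% and every replicate reaching that threshold; inconclusive means meets only one of the two criteria; inactive means meets neither criterion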;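 further: higher polarization means more probe DNA bound by delta FosB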
The depositor's hits bear a star; ? = inconclusive; / = not tested or not shown.

SMILES	dFosB act-1	Rtt109 Vps75	CAL PDZ FP-1	CAL PDZ FP-2	DYRK1A inh	CDK5 inh	dFosB act-2
Cc1ccc2c(C)c(C(=O)NCc3ccc(S(N)(=O)=O)cc3)oc2c1C	14	2	0	0	-5	1	/
COc1cc(/C=C/c2nc(N)nc(-c3ccccc3O)n2)cc(OC)c1OC	34*	1	-2	0	-5	-3	3
O=[N+]([O-])c1ccc(OCCOc2ccccc2/C=N/n2cnnc2)cc1	36*	7	-3	-5	-1	0	5
O=C(CNC(=O)c1cccc(Br)c1)N/N=C/c1ccc2c(c1)OCO2	18*	-3	-1	-3	2	-1	3
O=C1CC(C(=O)Nc2ccc(Cl)cc2)S/C(=N\N=C\c2ccco2)N1 (stereo not given)	45*	-6	-1	8	4	1	0
COCCN1CCC(CO)C1 (stereo not given)	-3	-1	-1	-3	/	-1	/
CCC(C)C(NC(=O)c1ccccc1NC(=O)c1ccco1)C(=O)NC1CCCCC1 (stereo not given)	31*	-3	0	-1	5	-2	1
CC(=O)Nc1ccc(S(=O)(=O)NCCS(=O)(=O)N2CCN(c3ccccc3)CC2)cc1	-4	-11	0	/	2	3	/
Cc1cccc(C)c1NC(=O)CNC(=O)c1cccc(S(=O)(=O)NCc2cccs2)c1	24*	3	0	2	-7	3	-2
CC(=O)NCc1ccc(S(=O)(=O)N2CCN(S(=O)(=O)c3ccc4ccccc4c3)CC2)cc1	49*	-3	-2	-1	-2	2	3
COC(=O)Cc1ccc(NC(=O)c2ccccc2Br)cc1	4	8	0	2	0	-2	/
O=C(CN1C(=O)CCSc2ccc(S(=O)(=O)N3CCCC3)cc21)NCc1ccccc1Cl	12	-11	-1	-6	4	0	/
O=C(NCC1OCCc2ccccc21)c1ccc(NC(=O)c2ccccc2Cl)cc1 (stereo not given)	2	4	-3	-2	1	1	/
O=C(Nc1nc(-c2ccc3ccccc3c2)cs1)c1ccc(N2C(=O)CCC2=O)cc1	45*	-3	-2	-10	4	0	-2
CC(=O)Nc1ccc(N2C(=O)CC(N3CCN(Cc4ccc5c(c4)OCO5)CC3)C2=O)cc1 (stereo not given)	5	-14	-1	-7	4	-1	/
COc1ccc(OC)c(NS(=O)(=O)c2ccc3c(c2)CCC(=O)N3)c1	-3	8	/	9	1	-3	/
O=C(CSc1nc2ncc(Cl)cc2[nH]1)c1c[nH]c2ccccc12	22*	-7	-1	-5	5	1	-4
CCc1ccc(NC(=O)NNC(=O)c2cc3ccccc3cc2O)cc1	39*	-15	-2	-3	1	-1	4
Cc1cccc(C(=O)Oc2ccc(/C=N/NC(=O)c3ccccc3O)cc2)c1	0	-3	-2	-2	-3	-5	/
O=C(Nc1ccc2nc3ccccc3nc2c1)c1ccc(Br)cc1	32*	-15	1	-7	0	-1	-2
Cc1ccc(Nc2cc(C)nc(NCc3ccccc3)n2)cc1	?	13	-3	-1	-105	1	/
CCOc1ccc(CNC(=O)C2CCCN(S(=O)(=O)N3CC(C)CC(C)C3)C2)cc1OC (stereo not given)	6	-1	-1	9	-11	0	/
Cc1ccc(S(=O)(=O)N2CCOC23CCN(S(=O)(=O)c2c(C)cc(C)cc2C)CC3)cc1	-9	-2	-2	-2	0	-2	/
COc1cccc(NC(=S)N2CCc3cc(OC)c(OC)cc3C2COc2ccc3c(C)cc(=O)oc3c2)c1 (stereo not given)	65*	0	0	-7	-5	-1	1
Cc1ccc(Cl)cc1NC(=O)Cn1cc(C(F)(F)F)cc(Cl)c1=O	-10	-4	0	-2	-1	-2	/
SMILES	dFosB act-1	Rtt109 Vps75	CAL PDZ FP-1	CAL PDZ FP-2	DYRK1A inh	CDK5 inh	dFosB act-2
COc1ccc(NC(=O)CCCn2c(=O)c3sccc3n(Cc3cccc(C)c3)c2=O)cc1	-7	-13	-1	/	-5	1	/
O=C(CSc1ccc(-c2ccc(-n3cccn3)cc2)nn1)Nc1ccccc1F	25*	-8	-3	-2	17	0	3
Cc1ccc(-c2c(C(=O)N/N=C/c3ccoc3)nnn2-c2nonc2N)cc1	-3	26	-2	-5	1	1	/
CC(C)[C@@H]1CN=C(N)N1C[C@@H]1CCCN1C[C@H](C)N1C[C@@H](Cc2ccccc2)N(CCc2ccc(Cl)c(Cl)c2)C1=N	20*	-8	-2	-8	/	3	-1
CC(Nc1nc(N2CCNCC2)nc2ccccc12)c1ccccc1 (stereo not given)	48*	10	-1	1	-3	0	5
O=C(NC1=NCCS1)c1cc(-c2cccc(Br)c2)nc2ccccc12	31*	-1	-1	-4	-4	0	1
O=C(COc1ccc(Cl)cc1Cl)Nc1cccc(-c2ccc(N3CCOCC3)nn2)c1	12	0	-2	-6	5	0	/
O=C(NCc1ccccc1)NC(=O)c1ccc(Cl)cc1	-7	-5	-3	-1	0	-6	/
C(=C\c1nnc2c3ccccc3ncn12)/c1ccccc1	-40	12	-1	0	9	1	/
O=C1[C@@H]2Cc3c([nH]c4ccccc34)C(c3ccccc3)N2C(=O)CN1C1CCN(Cc2ccccc2)CC1 (stereo not given in full)	3	-3	-1	-3	6	-8	/
COc1ccc(CCNC(=O)c2nnn(CC(=O)Nc3ccc(C)cc3C)c2N)cc1OC	53*	-3	-1	-1	-1	3	6
COc1ccc2oc(=O)c(C(=O)NC(C)c3ccccc3)cc2c1 (stereo not given)	-4	-30	-2	/	1	-1	/
O=C(NCc1ccco1)c1ccc2c(=O)n(-c3ccccc3)c(=O)n(Cc3cccc(F)c3)c2c1	47*	10	0	/	5	0	-1
COc1ccc(-c2nc(Cn3c(SCc4ccc(C)cc4)nc4ccncc43)c(C)o2)cc1OC	39*	-4	0	/	-2	0	3
CCCCCCCCCCCC(=O)NC(C(=O)O)C(O)c1ccccc1 (stereo not given)	0	-2	-1	-3	/	-2	/
